From ChEMBL document CHEMBL1124453, “18-cycloalkyl analogues of enisoprost” (1989)

Key:
Canis familiaris [1] = experiment: Activity for gastric antisecretory activity in dogs by intrapouch administration and the value ranges between 0.069-0.096; type: functional; conditions: Canis lupus familiaris, Stomach
Summary of the method: (§1)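 Adult female beagles (6-11 kg) with innervated Pavlov pouches, fasted 24 h with water available. Prostaglandin in isosmotic phosphate buffer pH 7.4 (≤20% ethanol) or vehicle given into the pouch via Thomas cannula after a 30-min basal collection. Canned food fed 30 min later. Juice collected at 30-min intervals for 4 h; acid output = volume × acidity.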

Rattus norvegicus [2] = experiment: Activity for diarrheagenic effect in rats by intragastric administration and the value ranges between 141-1134; type: functional; conditions: po
Summary of the method: (§2)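 Adult male Charles River rats (210–230 g), individually housed, fasted 24 h with water ad libitum. Logarithmically graded prostaglandin doses given orally (intragastric), N = 6-12 per group. Diarrhea scored all-or-none over 8 h after dosing. Prostaglandin stock 1 mg/mL in absolute ethanol, diluted in phosphate buffer pH 7.4 to at most 20% ethanol.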

Canis familiaris [3] = experiment: Activity for gastric antisecretory activity in dogs by intrapouch administration; type: functional; conditions: Canis lupus familiaris, Stomach; summary of the method: as §1
Rattus norvegicus [4] = experiment: Activity for diarrheagenic effect in rats by intragastric administration; type: functional; conditions: po; summary of the method: as §2
Canis familiaris [5] = experiment: Activity for gastric antisecretory activity in dogs by intrapouch administration and the value ranges between 0.06-0.12; type: functional; conditions: Canis lupus familiaris, Stomach; summary of the method: as §1
Rattus norvegicus [6] = experiment: Activity for diarrheagenic effect in rats by intragastric administration and the value ranges between 947-1848; type: functional; conditions: po; summary of the method: as §2
Canis familiaris [7] = experiment: Activity for gastric antisecretory activity in dogs by intrapouch administration and the value ranges between 0.083-0.094; type: functional; conditions: Canis lupus familiaris, Stomach; summary of the method: as §1
Rattus norvegicus [8] = experiment: Activity for diarrheagenic effect in rats by intragastric administration and the value ranges between 106-698; type: functional; conditions: po; summary of the method: as §2
Canis familiaris [9] = experiment: No inhibitory activity (3 ug/kg) for gastric antisecretory activity in dogs by intrapouch administration; type: functional, Canis lupus familiaris, Stomach
Summary of the method: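 Food-stimulated Pavlov-pouch beagles were dosed intrapouch, highest dose tested 3.0 µg/kg, in phosphate buffer pH 7.4 with at most 20% ethanol. Gastric juice was collected at 30-min intervals for 4 h after feeding. Percent reduction of total acid output (volume × acidity) from control was calculated.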

Canis familiaris [10] = experiment: Activity for gastric antisecretory activity in dogs by intrapouch administration and the value ranges between 0.017-0.032; type: functional; conditions: Canis lupus familiaris, Stomach; summary of the method: as §1
Rattus norvegicus [11] = experiment: Activity for diarrheagenic effect in rats by intragastric administration and the value ranges between 37-77; type: functional; conditions: po; summary of the method: as §2
Canis familiaris [12] = experiment: Activity for gastric antisecretory activity in dogs by intrapouch administration and the value ranges between 63.2-76.9; type: functional; conditions: Canis lupus familiaris, Stomach; summary of the method: as §1

Q: With COC(=O)CC/C=C\CC[C@H]1C(=O)C[C@@H](O)[C@@H]1/C=C/CC(C)(O)CCC1CCC1 (stereo partly drawn) as the compound, how does the ED50 (Canis familiaris [1]) read?
A: Its ED50 is 0.09 µg/kg.

Q: What about the ED50 (Rattus norvegicus [2]) of the same compound?
A: The ED50 was 316 µg/kg.

Q: For COC(=O)CC/C=C\CC[C@H]1C(=O)C[C@@H](O)[C@@H]1/C=C/CC(C)(O)CCC1CCCCCC1 (stereo partly drawn), which ED50 (Canis familiaris [3]) is on record?
A: The ED50 was roughly 95 µg/kg.

Q: And the ED50 (Rattus norvegicus [4])?
A: Its ED50 is greater than 3160 µg/kg.

Q: How did the ED50 (Canis familiaris [5]) turn out when COC(=O)CC/C=C\CC[C@H]1C(=O)C[C@@H](O)[C@@H]1/C=C/CC(C)(O)CCC1CCCC1 (stereo partly drawn) was run?
A: Its ED50 is 0.09 µg/kg.

Q: And the ED50 (Rattus norvegicus [6])?
A: The ED50 was 1310 µg/kg.

Q: Which ED50 (Canis familiaris [7]) does the source give for COC(=O)CC/C=C\CC[C@H]1C(=O)C[C@@H](O)[C@@H]1/C=C/CC(C)(O)CCC1CC1 (stereo partly drawn) here?
A: The ED50 was 0.09 µg/kg.

Q: What about the ED50 (Rattus norvegicus [8]) of the same compound?
A: The ED50 was 273 µg/kg.

Q: Which Inhibition (Canis familiaris [9]) does the source give for COC(=O)CC/C=C\CC[C@H]1C(=O)C[C@@H](O)[C@@H]1/C=C/CC(C)(O)CCCCO (stereo partly drawn) here?
A: Its Inhibition is 0%.

Q: What does the source list for CCCCC(C)(O)C/C=C/[C@H]1[C@H](O)CC(=O)[C@@H]1CC/C=C\CCC(=O)OC (stereo partly drawn) [ENISOPROST]?
A: ED50 (Canis familiaris [10]): 0.023 µg/kg; ED50 (Rattus norvegicus [11]): 49 µg/kg

Q: How did the ED50 (Canis familiaris [12]) turn out when COC(=O)CC/C=C\CC[C@H]1C(=O)C[C@@H](O)[C@@H]1/C=C/CC(C)(O)CCC1CCCCC1 (stereo partly drawn) was run?
A: The ED50 was 70 µg/kg.

Q: And the ED50 (Rattus norvegicus [4])?
A: The ED50 was greater than 3160 µg/kg.
